Active and inactive are the calls of the source. The rule behind the calls is not given here.
Tests used:
[1] = Antiproliferative activity against human BEL7404/CP20 cells after 48 hrs by MTT assay; type: functional, cell-based; conditions: BEL7404/CP20, 48 h
Method in brief: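 Colorimetric MTT assay. KB-3-1, NCI-H460 and Bel-7404 cells were seeded at 4000 cells/well; resistant KB/CP4, NCI-H460/MX20 and Bel-7404/CP20 were seeded at 7000 cells/well. Cells were pre-incubated 24 h at 37 °C, 5% CO2, then exposed to a compound concentration series for 48 h with DMSO ≤0.25%. Absorbance read at 570 nm. Quadruplicate wells, three repeats; means ± SD.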

MCF7 [2] = test: Induction of apoptosis in human MCF7 cells assessed as live cells at 0.5 uM after 24 hrs by Annexin-V FITC/propidium iodide staining based flow cytometry (reference value: 97%); type: functional
MCF7 [3] = test: Induction of apoptosis in human MCF7 cells assessed as increase in caspase-9 protein expression up to 1 uM after 48 hrs by Western blot method; type: functional, cell-based
Method in brief: (§1)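 MCF-7 cells were treated at 0, 0.125, 0.25, 0.5 or 1 μM for 48 h, washed in ice-cold PBS and lysed on ice for 20 min. Lysates were spun at 13,000 g, 4 °C. 20 μg protein was run on SDS-PAGE and blotted to PVDF, probed overnight at 4 °C with primary antibodies, then with fluorescent secondary antibodies. Band density was expressed relative to β-actin; three independent experiments.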

MCF7 [4] = test: Induction of apoptosis in human MCF7 cells assessed as late apoptotic cells at 1 uM after 24 hrs by Annexin-V FITC/propidium iodide staining based flow cytometry (reference value: 0.255%); type: functional
MCF7 [5] = test: Induction of apoptosis in human MCF7 cells assessed as increase in cytochrome c protein expression at 0.5 to 1 uM after 48 hrs by Western blot method; type: functional, cell-based; method in brief: as §1
Mus musculus [6] = test: Toxicity in Balb/c nude mouse xenografted with human MCF7 cells assessed as changes in body weight at 20 mg/kg/day, iv for 4 weeks measured once in 2 days during compound dosing; type: organism-based; conditions: in vivo
Method in brief: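 Mice received 1 × 10^6 tumor cells subcutaneously in the right flank: MCF-7 in male BALB/c nude mice aged six weeks, H22 in male ICR mice aged five weeks. After 7 d they were randomized (six or eight per group). Dosing was 20 mg/kg iv daily in 10% DMF/2% poloxamer/88% saline for 21 or 28 days; saline control. Body weight was recorded every 2 days.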

[7] = target: T1, M-phase inducer phosphatase 3 (Homo sapiens) (UniProt P30307); test: Induction of cdc25c phosphorylation in human MCF7 cells after 48 hrs by Western blot method; type: cell-based; method in brief: as §1
T1 sequence (whole entry): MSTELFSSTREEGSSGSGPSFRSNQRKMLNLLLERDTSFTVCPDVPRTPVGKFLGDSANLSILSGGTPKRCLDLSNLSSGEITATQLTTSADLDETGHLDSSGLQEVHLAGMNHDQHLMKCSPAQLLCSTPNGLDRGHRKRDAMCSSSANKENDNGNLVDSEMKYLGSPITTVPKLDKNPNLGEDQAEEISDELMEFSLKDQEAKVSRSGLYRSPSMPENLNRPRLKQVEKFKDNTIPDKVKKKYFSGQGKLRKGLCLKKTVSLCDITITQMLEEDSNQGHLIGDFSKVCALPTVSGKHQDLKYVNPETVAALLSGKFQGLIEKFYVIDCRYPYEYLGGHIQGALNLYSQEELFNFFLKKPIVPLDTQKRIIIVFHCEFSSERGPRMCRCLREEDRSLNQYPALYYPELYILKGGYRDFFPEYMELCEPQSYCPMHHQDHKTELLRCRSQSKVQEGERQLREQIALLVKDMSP

MCF7 [8] = test: Induction of apoptosis in human MCF7 cells assessed as early apoptotic cells at 1 uM after 24 hrs by Annexin-V FITC/propidium iodide staining based flow cytometry (reference value: 2.65%); type: functional
MCF7 [9] = test: Induction of apoptosis in human MCF7 cells assessed as late apoptotic cells at 0.25 uM after 24 hrs by Annexin-V FITC/propidium iodide staining based flow cytometry (reference value: 0.255%); type: functional
[10] = Selectivity ratio of IC50 for human KB/CP4 cells to IC50 for human KB-3-1 cells
H22 = test: Antitumor activity against […] cells xenografted in ICR mouse assessed as tumor growth inhibition at 20 mg/kg/day, iv for 3 weeks; type: functional, organism-based
Method in brief: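 Male ICR mice (5 weeks old) inoculated subcutaneously in the right flank with 1 × 10^6 H22 cells. After 7 d, randomized into groups of eight or six. Dosed iv 20 mg/kg daily in 10% DMF/2% poloxamer/88% saline. Cyclophosphamide 20 mg/kg iv as positive control; saline as negative control. Body weight and tumour volume (L × W²/2) every 2 days; inhibition calculated from final tumour weights.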

Mus musculus [11] = test: Cardiotoxicity in Balb/c nude mouse xenografted with human MCF7 cells assessed as morphological changes in heart at 20 mg/kg/day, iv for 4 weeks by hematoxylin and eosin staining based microscopic method; type: toxicity, organism-based; conditions: in vivo, 672 h
Method in brief: (§2)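 Male BALB/c nude mice (6 weeks old) carrying subcutaneous MCF-7 xenografts (1 × 10^6 cells). Dosed iv 20 mg/kg daily for 28 days in 10% DMF/2% poloxamer/88% saline; six mice per group. Organs then fixed in 4% paraformaldehyde, paraffin-embedded, cut at 5 μm, stained with Harris hematoxylin and eosin-phloxine, and examined by light microscopy.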

[12] = Permeability from basolateral to apical side in human Caco2 cells at 100 uM after 5 mins by HPLC method; type: ADME, cell-based; conditions: caco-2, 5 min
Bel-7402 = test: Cell cycle arrest in human Bel7402 cells assessed as accumulation at S phase at 0.5 uM after 48 hrs by propidium iodide staining based flow cytometry (reference value: 8.78%); type: functional
Mus musculus [13] = test: Hepatotoxicity in Balb/c nude mouse xenografted with human MCF7 cells assessed as morphological changes in liver at 20 mg/kg/day, iv for 4 weeks by hematoxylin and eosin staining based microscopic method; type: toxicity, organism-based; conditions: in vivo, 672 h; method in brief: as §2
MCF7 [14] = test: Induction of mitochondrial membrane potential depolarization in human MCF7 cells assessed as ratio of red fluorescence to green fluorescence at 1 uM after 36 hrs by JC1 staining based fluorescence microscopic method (reference value: 1.433); type: functional
Method in brief: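 MCF-7 cells were treated with 0, 0.25, 0.5 or 1 μM for 36 h and loaded with 10 μg/mL JC-1 for 30 min at 37 °C, then washed in PBS. Monomers were read at ex 490/em 535 nm and aggregates at ex 525/em 600 nm, by plate reader or fluorescence microscopy. The red/green ratio came from 10,000 cells per group, in triplicate, mean ± SD.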

MCF7 [15] = test: Induction of apoptosis in human MCF7 cells assessed as live cells at 0.125 uM after 24 hrs by Annexin-V FITC/propidium iodide staining based flow cytometry (reference value: 97%); type: functional
MCF7 [16] = test: Inhibition of colony formation in human MCF7 cells incubated for 24 hrs measured after 10 days by crystal violet staining based microscopic method; type: functional, cell-based
Method in brief: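 MCF-7 cells were plated at 3 × 10^2 per well and left overnight, then exposed to 0, 75, 150 or 300 nM (DMSO vehicle) for 24 h. Medium was removed and cells grew a further 10 days. Colonies were fixed in methanol for 15 min, stained with 0.1% crystal violet for 15 min and counted; a colony was >50 cells. At least three independent experiments, mean ± SD.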

Activity [7]: Dose-dependent effect
permeability [12]: Permeable
SMILES: C=C1C(=O)[C@]23[C@H](OC(=O)/C=C/c4ccccc4)[C@H]1CC[C@H]2[C@]12C=CCC(C)(C)[C@H]1[C@H](O)[C@]3(O)OC2
IC50 [1]: 4.73 µM
Activity (MCF7 [2]): 54.3%
Activity (MCF7 [3]): Active
Activity (MCF7 [4]): 45.2%
Activity (MCF7 [5]): Active
Activity (Mus musculus [6]): Non-Toxic
Activity (MCF7 [8]): 22.4%
Activity (MCF7 [9]): 19.6%
Ratio IC50 [10]: <1
TGI (H22): Active
Activity (Mus musculus [11]): Non-Toxic
Activity (Bel-7402): 7.61%
Activity (Mus musculus [13]): Non-Toxic
Ratio (MCF7 [14]): 0.385
Activity (MCF7 [15]): 84.9%
inhibition (MCF7 [16]): Dose-dependent effect

Reference: ChEMBL document CHEMBL3997810, “A Novel Potent Anticancer Compound Optimized from a Natural Oridonin Scaffold Induces Apoptosis and Cell Cycle Arrest through the Mitochondrial Pathway” (J Med Chem, 2017)
